Active and inactive are the calls of the source.
Columns and labels:
Mus musculus [1] = organism: Mus musculus; assay: Vaginal cornification test in mice at 0.1 ug; predominant cellular component leucocytes (diestrus); type: functional, organism-based
MCF7 [2] = assay: Inhibition of estrogen receptor positive MCF-7 cell proliferation as cell number after 10 days at 10e-7 M and 10e-7 M 17-beta-estradiol; type: functional, Homo sapiens
How it was run: (§1)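 MCF-7 cells were grown in McCoy's 5a medium with fetal bovine serum stripped by DCC (0.5 h, 45 °C). Compounds were dissolved in ethanol (final ≤0.5%) and diluted in complete medium. Cells were seeded at 5×10^4 cells/plate. On day 10, three replicate plates per group were counted by Coulter counter, three counts per plate. Percent T/C = test/control. In a retest, compounds were given at 10^-7 M with 17β-estradiol at 10^-7 or 10^-8 M.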

[3] = target: T1, Estrogen receptor (Mus musculus) (UniProt O08537+P19785); assay: Antiestrogenic activity in uterotrophic test in mice at 5 ug; type: functional
How it was run: (§2)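 Immature female NMRI mice, 20 days old (14.5 ± 1.2 g), randomly grouped 10 per group. Each received a daily sc injection for 3 days of 0.1 mL olive oil solution containing test compound, together with estrone to stimulate uterine growth. Uteri were removed 24 h after the last injection and weighed. Results are reported as % inhibition of the estrone-stimulated uterine weight gain, mean ± SD.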

[4] = target: T1, Estrogen receptor (Mus musculus); assay: Inhibitory activity in mouse uterine weight test at 5 ug; type: functional
How it was run: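 Antiuterotrophic (Dorfman) assay in immature 20-day-old female NMRI mice, groups of 10. Uterine growth was stimulated with estrone (0.1 μg) and the test compound was given alongside it, sc daily for 3 days in 0.1 mL olive oil. Uteri were taken 24 h after the last dose. Uterine weight is reported as means ± SD and inhibition as % of the estrone-stimulated response.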

Rattus norvegicus [5] = organism: Rattus norvegicus; assay: Percent change in body weight DMBA-induced hormone-dependent mammary carcinoma tumors in rats at 2.25 mg for 7 days; type: functional
Rattus norvegicus [6] = organism: Rattus norvegicus; assay: Initial tumor number of DMBA-induced hormone-dependent mammary carcinoma in rats at 2.25 mg; type: functional
How it was run: (§3)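 DMBA-induced, hormone-dependent mammary adenocarcinoma in SD rats. Rats bearing at least one tumor >140 mm² were placed in groups of ten. Compound was given sc as a single dose (mg/kg) daily Monday–Thursday and a double dose on Friday. Tumors were counted at the start and as new tumors; responses were scored as complete remission (not palpable), partial remission (≥50% reduction), no change or progression. Tumor area and body weight were recorded as % change.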

[7] = target: T1, Estrogen receptor (Mus musculus); assay: Antiestrogenic activity in uterotrophic test in mice at 0 ug; type: functional; how it was run: as §2
[8] = target: T1, Estrogen receptor (Mus musculus); assay: Estrogenic activity in uterotrophic test in mice at 90 ug; type: functional
How it was run: (§4)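 Immature (20-day-old) female NMRI mice, 14.5 ± 1.2 g, randomized into groups of 10. Given the test compound sc daily for 3 days in 0.1 mL olive oil. Uteri removed 24 h after the last injection; uterine weight taken as the read-out, means ± SD. Dose in μg.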

[9] = target: T1, Estrogen receptor (Mus musculus); assay: Estrogenic activity in uterotrophic test in mice at 900 ug; type: functional; how it was run: as §4
Rattus norvegicus [10] = organism: Rattus norvegicus; assay: Percent change in body weight DMBA-induced hormone-dependent mammary carcinoma tumors in ovariectomised rats after 7 days; type: functional
How it was run: (§5)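 DMBA-induced, hormone-dependent mammary adenocarcinoma in SD rats, with ovariectomy as the treatment. Rats bearing at least one tumor >140 mm² were placed in groups of ten. Tumors were counted at the start and as new tumors. Responses were scored as complete remission, partial remission (≥50% size reduction), no change or progression, with % change in tumor area and body weight.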

Rattus norvegicus [11] = organism: Rattus norvegicus; assay: Percent change in DMBA-induced hormone-dependent mammary carcinoma tumor area in ovariectomised rats after 28 days; type: functional; how it was run: as §5
Rattus norvegicus [12] = organism: Rattus norvegicus; assay: Partial remission of DMBA-induced hormone-dependent mammary carcinoma tumors in rats at 2.25 mg; type: functional; how it was run: as §3
Rattus norvegicus [13] = organism: Rattus norvegicus; assay: Complete remission of DMBA-induced hormone-dependent mammary carcinoma tumors in rats at 2.25 mg; type: functional
How it was run: (§6)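 Female SD rats bearing DMBA-induced, hormone-dependent mammary adenocarcinoma, with at least one tumor >140 mm², were grouped in tens. Dosing was sc per kg body weight: a single dose daily Monday–Thursday and a double dose Friday. Ovariectomy served as the comparison arm. Complete remission was defined as a tumor no longer palpable. Body weight and tumor area changes were also recorded.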

Rattus norvegicus [14] = organism: Rattus norvegicus; assay: Percent unchanged tumor size of DMBA-induced hormone-dependent mammary carcinoma tumors in ovarectiemised rats; type: functional; how it was run: as §5
Rattus norvegicus [15] = organism: Rattus norvegicus; assay: Partial remission of DMBA-induced hormone-dependent mammary carcinoma tumors in rats at 9 mg; type: functional; how it was run: as §3
Rattus norvegicus [16] = organism: Rattus norvegicus; assay: Percent change in body weight DMBA-induced hormone-dependent mammary carcinoma tumors in rats at 9 mg for 7 days; type: functional
Rattus norvegicus [17] = organism: Rattus norvegicus; assay: Complete remission of DMBA-induced hormone-dependent mammary carcinoma tumors in rats at 2 mg; type: functional; how it was run: as §6
[18] = target: T1, Estrogen receptor (Mus musculus); assay: Antiestrogenic activity in uterotrophic test in mice at 5 ug (experiment 1); type: functional; how it was run: as §2
[19] = target: T1, Estrogen receptor (Mus musculus); assay: Antiestrogenic activity in uterotrophic test in mice at 2.5 ug (experiment 1); type: functional; how it was run: as §2
Rattus norvegicus [20] = organism: Rattus norvegicus; assay: Partial remission of DMBA-induced hormone-dependent mammary carcinoma tumors in rats at 4 mg; type: functional; how it was run: as §3
Rattus norvegicus [21] = organism: Rattus norvegicus; assay: Percent change in body weight DMBA-induced hormone-dependent mammary carcinoma tumors in rats at 18 mg for 7 days; type: functional; settings: in the assay text read “at 1 mg” for “at 18 mg”; how it was run: as §3
Mus musculus [22] = organism: Mus musculus; assay: Predominant components of vaginal smear at a compound concentration of 50 ug was determined using vaginal cornification test; leucocytes (</= 50%), nucleated and cornified, nucleated cellscharacteristic of antiestrogens; type: functional, organism-based
Rattus norvegicus [23] = organism: Rattus norvegicus; assay: Final number of DMBA-induced hormone-dependent mammary carcinoma tumors in rats at 1 mg; type: functional
How it was run: (§7)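 Sprague-Dawley rats carrying DMBA-induced, hormone-dependent mammary adenocarcinoma, at least one tumor >140 mm², were placed in groups of ten. Compounds were given sc, with doses in mg/kg: a single daily dose Monday to Thursday and a double dose on Friday. Ovariectomy served as a comparator group. New tumors arising during the test were counted.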

Rattus norvegicus [24] = organism: Rattus norvegicus; assay: Final number of DMBA-induced hormone-dependent mammary carcinoma tumors in rats at 4 mg; type: functional; how it was run: as §7
Mus musculus [25] = organism: Mus musculus; assay: Vaginal cornification test in mice at 5 ug; predominant cellular component leucocytes (diestrus); type: functional, organism-based
How it was run: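 Female NMRI mice (~15 g) were ovariectomized; castration was confirmed at 10 days by leucocyte smears. Mice were primed with estradiol 3-benzoate 0.2 μg, and only responders showing estrus were kept. Groups of three received sc test compound in 0.1 mL olive oil daily for 3 days. Saline vaginal smears were taken 6, 24, 30, 48 and 54 h after the last dose and scored by Allen-Doisy.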

[26] = target: T1, Estrogen receptor (Mus musculus); assay: Antiestrogenic activity in uterotrophic test in mice at 25 ug (experiment 2); type: functional; how it was run: as §2
MCF7 [27] = assay: Inhibition of estrogen receptor positive MCF-7 cell proliferation as cell number after 10 days at 10e-7 M with 10e-7 M 17-beta-estradiol; type: functional, Homo sapiens; how it was run: as §1
Rattus norvegicus [28] = organism: Rattus norvegicus; assay: Percent unchanged tumor size of DMBA-induced hormone-dependent mammary carcinoma tumors in rats at 2 mg; type: functional
[29] = target: T1, Estrogen receptor (Mus musculus); assay: Estrogenic activity in uterotrophic test in mice at 80 ug (experiment 2); type: functional; how it was run: as §4
[30] = target: T1, Estrogen receptor (Mus musculus); assay: Estrogenic activity in uterotrophic test in mice at 0 ug (experiment 1); type: functional
How it was run: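 Uterine growth stimulation in immature female NMRI mice, 20 days old (14.5 ± 1.2 g), 10 per group. Test compound in 0.1 mL olive oil was given sc daily for 3 days. Uteri were excised 24 h after the final injection and weighed. Effect is reported as mean ± SD.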

Rattus norvegicus [31] = organism: Rattus norvegicus; assay: Percent change in DMBA-induced hormone-dependent mammary carcinoma tumor area at 4 mg after 28 days; type: functional; how it was run: as §3

T1 sequence (O08537 whole entry, looked up): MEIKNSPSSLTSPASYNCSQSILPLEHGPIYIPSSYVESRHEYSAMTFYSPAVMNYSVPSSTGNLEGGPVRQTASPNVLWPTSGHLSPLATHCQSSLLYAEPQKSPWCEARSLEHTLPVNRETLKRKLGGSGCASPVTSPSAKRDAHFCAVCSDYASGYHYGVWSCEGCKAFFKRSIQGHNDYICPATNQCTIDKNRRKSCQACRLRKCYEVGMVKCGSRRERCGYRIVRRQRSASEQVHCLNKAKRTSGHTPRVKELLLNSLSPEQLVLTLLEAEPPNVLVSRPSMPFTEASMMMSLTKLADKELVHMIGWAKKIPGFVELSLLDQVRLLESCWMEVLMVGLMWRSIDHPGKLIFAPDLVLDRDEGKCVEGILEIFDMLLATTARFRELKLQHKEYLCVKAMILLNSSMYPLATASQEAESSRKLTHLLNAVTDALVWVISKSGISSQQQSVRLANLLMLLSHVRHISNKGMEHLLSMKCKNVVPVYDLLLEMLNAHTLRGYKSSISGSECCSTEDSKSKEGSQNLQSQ
T1 sequence (P19785 whole entry, looked up): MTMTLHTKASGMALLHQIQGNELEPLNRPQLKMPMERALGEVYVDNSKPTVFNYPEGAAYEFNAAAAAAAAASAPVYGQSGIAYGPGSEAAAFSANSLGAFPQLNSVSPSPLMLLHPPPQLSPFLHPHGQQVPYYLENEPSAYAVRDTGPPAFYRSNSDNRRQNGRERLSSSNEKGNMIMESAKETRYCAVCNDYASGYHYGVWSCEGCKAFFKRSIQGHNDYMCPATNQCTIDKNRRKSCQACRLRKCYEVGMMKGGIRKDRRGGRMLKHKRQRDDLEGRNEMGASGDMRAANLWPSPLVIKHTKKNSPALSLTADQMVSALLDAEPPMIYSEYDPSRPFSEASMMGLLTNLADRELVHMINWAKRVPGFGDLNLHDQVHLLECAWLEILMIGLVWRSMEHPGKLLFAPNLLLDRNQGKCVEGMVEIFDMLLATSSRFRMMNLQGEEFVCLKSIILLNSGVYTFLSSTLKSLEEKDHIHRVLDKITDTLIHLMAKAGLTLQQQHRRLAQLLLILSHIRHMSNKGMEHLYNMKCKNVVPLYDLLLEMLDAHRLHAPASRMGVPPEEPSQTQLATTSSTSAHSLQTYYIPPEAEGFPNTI

CCCC(c1cccc(O)c1)C(CCC)c1cccc(O)c1 (stereo unspecified)
Activity (Mus musculus [1]): inactive
Cell number (MCF7 [2]): 5600
Effect [3]: 30.4
inhibition [4]: 26%
Change (Rattus norvegicus [5]): 0.4%
No. of tumors (Rattus norvegicus [6]): 22
Effect [7]: 9.9
Effect [8]: 17.6
Effect [9]: 28.7
Change (Rattus norvegicus [10]): 3.6%
Change (Rattus norvegicus [11]): -99%
Tumors (Rattus norvegicus [12]): 8%
Tumors (Rattus norvegicus [13]): 25%
Tumors (Rattus norvegicus [14]): 0%
Tumors (Rattus norvegicus [15]): 22%
Change (Rattus norvegicus [16]): -2.7%

CCC(c1cccc(O)c1)C(CC)c1cccc(O)c1 (stereo in doubt; 20)
Tumors (Rattus norvegicus [17]): 19%
Effect [18]: 23.5
Effect [19]: 29.5
Tumors (Rattus norvegicus [20]): 25%
Change (Rattus norvegicus [21]): -1.6%
Activity (Mus musculus [22]): Weak activity
No. of tumors (Rattus norvegicus [23]): 37
No. of tumors (Rattus norvegicus [24]): 11
Activity (Mus musculus [25]): inactive
Effect [26]: 28.1
Cell number (MCF7 [27]): 5600
Tumors (Rattus norvegicus [28]): 30%
Effect [29]: 30.5
Effect [30]: 10.7
Change (Rattus norvegicus [31]): -75%

— ChEMBL document CHEMBL1121898, “Potential antiestrogens. Synthesis and evaluation of mammary tumor inhibiting activity of 1,2-dialkyl-1,2-bis(3'-hydroxyphenyl)ethanes” (1981)
